From ChEMBL document CHEMBL1141217, “cycloSal-PMEA and cycloAmb-PMEA: potentially new phosphonate prodrugs based on the cycloSal-pronucleotide approach” (J Med Chem, 2005) come the findings set out here.

In data set [1] the test system is Human immunodeficiency virus 1. Kind of data set: Antiviral potency against HIV1 in CEM/O cells. The class given is functional, organism-based. Conditions: Human immunodeficiency virus 1, CEM/O. An outline of the steps: (§1)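 CEM cells at 4×10^5 cells/mL infected with HIV-1 or HIV-2 (ROD) at ~100 CCID50 per mL; virus stocks from infected MT-4 cell supernatants. Infected cells mixed with serial compound dilutions. After 4–5 days, giant cell formation scored microscopically; EC50 = concentration giving 50% protection.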

The next data set relates to CCRF-CEM. Description: Cytotoxicity against CEM/O cells. Type of data set: functional. To be noted: Homo sapiens.
Data set [2] relates to Human immunodeficiency virus 2. Kind of data set: Antiviral potency against HIV2 in CEM/O cells. The class given is functional, organism-based. Conditions: Human immunodeficiency virus 2, CEM/O. Summed up:
as §1

A short description of data set [3]: Chemical stability in phosphate buffer at pH 7.3. The class given is physicochemical. Conditions: read-out: Stability (converted). An outline of the steps: (§2)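 Triesters hydrolysed at 37 °C in phosphate buffer pH 7.3 or citrate buffer pH 2.0, with AZT as internal standard; final 0.96 mM triester, 24.8 mM buffer. Aliquots quenched with glacial acetic acid and frozen, then analysed by reversed-phase HPLC with UV at 250 nm. t1/2 from rate constants of starting-triester peak decay; mean of duplicates.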

The target of another data set is Cholinesterase (Homo sapiens, UniProt P06276). Kind of data set: Inhibitory activity against human butyryl cholinesterase.
Cholinesterase, sequence (P06276 whole entry): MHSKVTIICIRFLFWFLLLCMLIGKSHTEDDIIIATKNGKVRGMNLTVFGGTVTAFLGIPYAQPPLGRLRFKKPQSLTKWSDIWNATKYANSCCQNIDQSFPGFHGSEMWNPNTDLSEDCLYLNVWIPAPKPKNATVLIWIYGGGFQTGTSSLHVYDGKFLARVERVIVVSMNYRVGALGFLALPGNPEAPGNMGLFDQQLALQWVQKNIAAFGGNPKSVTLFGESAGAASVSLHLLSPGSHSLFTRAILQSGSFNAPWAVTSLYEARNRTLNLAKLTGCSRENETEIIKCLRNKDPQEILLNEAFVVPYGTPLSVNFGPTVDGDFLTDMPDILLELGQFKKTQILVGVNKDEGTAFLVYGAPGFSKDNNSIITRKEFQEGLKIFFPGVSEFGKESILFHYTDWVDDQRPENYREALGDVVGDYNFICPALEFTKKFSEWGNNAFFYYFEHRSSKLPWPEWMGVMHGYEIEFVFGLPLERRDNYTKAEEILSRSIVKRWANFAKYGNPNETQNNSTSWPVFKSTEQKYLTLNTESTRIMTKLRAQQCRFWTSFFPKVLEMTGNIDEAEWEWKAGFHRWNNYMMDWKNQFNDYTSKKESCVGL
A short description of data set [4]: Half life in CEM/O cells. To be noted: human, CEM/O cells (CCRF-CEM cell line). Type of data set: ADME, cell-based. An outline of the steps: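 Triester (1.5 mM stock in DMSO) incubated with CEM cell extract plus MgCl2 (70 mM stock) for 8 h. Stopped with acidic methanol, 5 min at 0 °C, centrifuged and filtered; supernatant analysed by reversed-phase HPLC with UV at 250 nm.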

Data set [5] can be described thus: Inhibitory activity against human acetyl cholinesterase.
The nature of data set [6]: LogP using HPLC method. The class given is physicochemical.
A short description of data set [7]: Chemical stability in citrate buffer at pH 2.0. Type of data set: physicochemical. An outline of the steps:
as §2

Active and inactive are the calls of the source. The calls are words filed in the database; no cut-off is given here. Bounds are passed on as bounds.

With `Nc1ncnc2c1ncn2CCOCP(=O)(O)O` [ADEFOVIR], the EC50 in data set [1] and in data set [2] was 10 µM in each case. Moreover, in the data set on CCRF-CEM, the CC50 was found to be 50 µM.

`CC(C)(C)C(=O)OCOP(=O)(COCCn1cnc2c(N)ncnc21)OCOC(=O)C(C)(C)C` [ADEFOVIR DIPIVOXIL]: the EC50 in [1] was 0.18 µM; in data set [2] it was 0.075 µM. The same compound returned a CC50 in the data set with CCRF-CEM of 0.74 µM. Further, in data set [3], the half-life was 14.7 h.

Compound `Cc1cccc2c1OP(=O)(COCCn1cnc3c(N)ncnc31)OC2` (stereo unspecified) returned an IC50 at Cholinesterase of over 50 µM. Moreover, the half-life in data set [4] was 0.6 h; in data set [3], 0.56 h. The result in [5] was inactive.

Turning to `Nc1ncnc2c1ncn2CCOCP1(=O)Nc2cccc(F)c2CO1` (stereo unspecified), the IC50 against Cholinesterase is over 50 µM. Further, the EC50 in data set [1] was found to be 28 µM; in data set [2], 26 µM. Also, the 50% cytotoxic concentration (CC50) with CCRF-CEM was 244 µM. Moreover, the lipophilicity (logP) in [6] was 0.49. Besides, the outcome in data set [5] was inactive. For the same compound, the half-life in data set [3] is 1.3 h.

In the case of `Cc1cccc2c1NP(=O)(COCCn1cnc3c(N)ncnc31)OC2` (stereo unspecified), the 50% inhibitory concentration (IC50) against Cholinesterase was over 50 µM. The EC50 in [1] was found to be 29 µM; in data set [2], 56 µM. The CC50 with CCRF-CEM is over 250 µM. Further, the lipophilicity (logP) in data set [6] is 0.45. Also, the Stability in data set [7] is 29 h. Also, in [5], the result was inactive. For the same compound, in [3], the half-life is 21.3 h.

Regarding `Nc1ncnc2c1ncn2CCOCP1(=O)OCc2ccccc2O1` (stereo unspecified), on Cholinesterase, the IC50 was over 50 µM. Also, the results for the half-life in data set [4] and in [3] were 0.1 h and 0.09 h, respectively. The result in data set [5] was inactive.

On to `CC(C)(C)c1cccc2c1OP(=O)(COCCn1cnc3c(N)ncnc31)OC2` (stereo unspecified), for which, on Cholinesterase, the IC50 is over 50 µM. For the same compound, the 50% effective concentration (EC50) in [1] came to 3 µM; in data set [2] it was 4.5 µM. Also, the midpoint of cytotoxicity with CCRF-CEM, the CC50, lay at 29 µM. Moreover, the half-life in data set [4] was 3 h; in [3] it was 4.05 h. In [6], this compound displayed a logP of 0.47. For the same compound, the Stability in data set [7] worked out at 23.7 h. The outcome in data set [5] was inactive.

With `Nc1ncnc2c1ncn2CCOCP1(=O)Nc2ccccc2CO1` (stereo unspecified), the IC50 against Cholinesterase was over 50 µM. Moreover, the EC50 came out at 20 µM in [1] and 21 µM in data set [2]. The compound also returned a 50% cytotoxic concentration (CC50) with CCRF-CEM of 183 µM. In data set [6], this compound returned a log partition coefficient (logP) of 0.23. This compound also registered a Stability in [7] of 9.6 h. Further, in data set [5], the result was inactive. Besides, the half-life in [3] is 4 h.

Regarding `CC(C)(C)c1cc2c(c(C(C)(C)C)c1)OP(=O)(COCCn1cnc3c(N)ncnc31)OC2` (stereo unspecified), the IC50 on Cholinesterase was over 50 µM. In addition, the results for the concentration giving a half-maximal response (EC50) in data set [1] and in data set [2] were 5.5 µM and 5.3 µM, respectively. In the data set with CCRF-CEM, this compound showed a CC50 of 17 µM. For the same compound, the values for the half-life in data set [4] and in data set [3] were 3 h and 3.05 h, respectively. The same compound came in with a logP in [6] of 1.72. In data set [7], this compound showed a Stability of 9.6 h. For the same compound, the outcome in [5] was inactive.
